# Reference: ChEMBL document CHEMBL1144782, “Isoindolo[2,1-a]quinoxaline derivatives, novel potent antitumor agents with dual inhibition of tubulin polymerization and topoisomerase I” (2008)
# What was measured:
# Assay type in all cases: functional
# PC-3 = test: Antitumor activity against human PC3 cells
# In short: (§1)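 Run by the NCI in its in vitro disease-oriented screen of about 60 human tumour cell lines. For each line it reports pGI50 (50% net growth inhibition), pTGI (total growth inhibition) and pLC50 (50% net cell death), each as –log molar concentration. Where an effect was not reached within the tested range, the highest tested concentration was used.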
# NCI-H23 = test: Antitumor activity against human NCI-H23 cells; in short: as §1
# SK-MEL-5 = test: Antitumor activity against human SKMEL5 cells; in short: as §1
# Malme-3M = test: Antitumor activity against human MALME3M cells; in short: as §1
# SR = test: Antitumor activity against human SR cells
# In short: (§2)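 NCI 60-cell-line screen. Parameters were GI50 (50% net growth inhibition), TGI and LC50, each reported as –log molar concentration. Where an effect was not reached within the tested range, the highest tested concentration was used in the calculation.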
# SNB-19 = test: Antitumor activity against human SNB19 cells; in short: as §1
# MCF7 = test: Growth inhibition of human MCF7 cells after 72 hrs by MTT assay; conditions: MCF7, 72 h
# In short: (§3)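 Growth inhibition by MTT after 72 h incubation. Resistant sublines: LoVoDoxo and MCF-7 MDR were kept in 0.1 µg/mL doxorubicin; CEMVbl-100 was selected against vinblastine. GI50 given as mean ± SEM of three independent experiments. Resistance index is resistant-line GI50 over parental GI50.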
# RXF 393 = test: Antitumor activity against human RXF393 cells; in short: as §1
# CCRF-CEM [1] = test: Antitumor activity against human CCRF-CEM cells; in short: as §1
# A498 = test: Antitumor activity against human A498 cells; in short: as §1
# OVCAR-5 = test: Antitumor activity against human OVCAR5 cells; in short: as §1
# SW-620 = test: Antitumor activity against human SW620 cells; in short: as §2
# NCI/ADR-RES = test: Antitumor activity against human NCI/ADR-RES cells; in short: as §1
# MDA-MB-435 = test: Antitumor activity against human MDA-MB-435 cells; in short: as §1
# KM12 = test: Antitumor activity against human KM12 cells; in short: as §1
# [2] = Antitumor activity against human NCI-H322 cells; in short: as §1
# CCRF-CEM [3] = test: Growth inhibition of human vinblastine-resistant CEM cells after 72 hrs by MTT assay; in short: as §3
# SK-MEL-2 = test: Antitumor activity against human SKMEL2 cells; in short: as §1
# NCI-H226 = test: Antitumor activity against human NCI-H226 cells; in short: as §1
# EKVX = test: Antitumor activity against human EKVX cells; in short: as §1
# [4] = read-out: Log LC50 (the source's name) (converted)
structure (smiles),measurement,setting,value
Cc1cccc2c1[nH]c(=O)c1c3ccccc3cn21,GI50,PC-3,3.89 µM
same,LC50 (50% net cell death),PC-3,> 100 µM
same,TGI,PC-3; read-out: pTGI (converted),44.7 µM
same,GI50,NCI-H23,17.4 µM
same,LC50 (50% net cell kill),NCI-H23,87.1 µM
same,TGI,NCI-H23; read-out: pTGI (converted),38.9 µM
same,GI50,SK-MEL-5,11.7 µM
same,LC50,SK-MEL-5,49 µM
same,TGI,SK-MEL-5; read-out: pTGI (converted),24 µM
same,GI50,Malme-3M,8.32 µM
same,CC50,Malme-3M; [4],67.6 µM
same,TGI,Malme-3M; read-out: pTGI (converted),24.5 µM
same,GI50,SR,1.55 µM
same,LC50,SR,12.6 µM
same,TGI,SR; read-out: pTGI (converted),4.17 µM
same,GI50,SNB-19,15.5 µM
same,CC50,SNB-19; [4],> 100 µM
same,TGI,SNB-19; read-out: pTGI (converted),47.9 µM
same,GI50,MCF7,3.7 µM
same,GI50,RXF 393,9.12 µM
same,CC50,RXF 393; [4],> 100 µM
same,TGI,RXF 393; read-out: pTGI (converted),38 µM
same,GI50,CCRF-CEM [1],1.2 µM
same,LC50,CCRF-CEM [1],74.1 µM
same,TGI,CCRF-CEM [1]; read-out: pTGI (converted),12.6 µM
same,GI50,A498,16.2 µM
same,CC50,A498; [4],> 100 µM
same,TGI,A498; read-out: pTGI (converted),41.7 µM
same,GI50,OVCAR-5,17.8 µM
same,LC50 (50% net cell death),OVCAR-5,> 100 µM
same,TGI,OVCAR-5; read-out: pTGI (converted),66.1 µM
same,GI50,SW-620,5.75 µM
same,CC50,SW-620; [4],42.7 µM
same,TGI,SW-620; read-out: pTGI (converted),17.8 µM
same,GI50,NCI/ADR-RES,12 µM
same,LC50,NCI/ADR-RES,> 100 µM
same,TGI,NCI/ADR-RES; read-out: pTGI (converted),34.7 µM
same,GI50,MDA-MB-435,3.16 µM
same,LC50 (50% net cell death),MDA-MB-435,95.5 µM
same,TGI,MDA-MB-435; read-out: pTGI (converted),11.5 µM
same,GI50,KM12,3.39 µM
same,LC50 (50% net cell death),KM12,> 100 µM
same,TGI,KM12; read-out: pTGI (converted),22.9 µM
same,GI50,[2],13.5 µM
same,LC50 (50% net cell death),[2],> 100 µM
same,TGI,[2]; read-out: pTGI (converted),45.7 µM
same,GI50,CCRF-CEM [3],3 µM
same,GI50,SK-MEL-2,14.5 µM
same,LC50,SK-MEL-2,> 100 µM
same,TGI,SK-MEL-2; read-out: pTGI (converted),> 100 µM
same,GI50,NCI-H226,3.24 µM
same,LC50 (50% net cell kill),NCI-H226,> 100 µM
same,TGI,NCI-H226; read-out: pTGI (converted),27.5 µM
same,GI50,EKVX,5.62 µM
same,LC50 (50% net cell kill),EKVX,> 100 µM
